From ChEMBL document CHEMBL1154352, “Toll-like receptor 7 selective synthetic oligoribonucleotide agonists: synthesis and structure-activity relationship studies” (J Med Chem, 2009)
Calls of active or inactive are those of the source. The calls are words filed in the database; no cut-off is given here.

Legend:
[1] = target: T1, Toll-like receptor 9 (Mus musculus) (UniProt Q9EQU3); assay: Activation of mouse TLR9 expressed in HEK293 assessed as induction of NF-kappaB activity reporter gene assay; format: cell-based
T1 sequence (whole entry): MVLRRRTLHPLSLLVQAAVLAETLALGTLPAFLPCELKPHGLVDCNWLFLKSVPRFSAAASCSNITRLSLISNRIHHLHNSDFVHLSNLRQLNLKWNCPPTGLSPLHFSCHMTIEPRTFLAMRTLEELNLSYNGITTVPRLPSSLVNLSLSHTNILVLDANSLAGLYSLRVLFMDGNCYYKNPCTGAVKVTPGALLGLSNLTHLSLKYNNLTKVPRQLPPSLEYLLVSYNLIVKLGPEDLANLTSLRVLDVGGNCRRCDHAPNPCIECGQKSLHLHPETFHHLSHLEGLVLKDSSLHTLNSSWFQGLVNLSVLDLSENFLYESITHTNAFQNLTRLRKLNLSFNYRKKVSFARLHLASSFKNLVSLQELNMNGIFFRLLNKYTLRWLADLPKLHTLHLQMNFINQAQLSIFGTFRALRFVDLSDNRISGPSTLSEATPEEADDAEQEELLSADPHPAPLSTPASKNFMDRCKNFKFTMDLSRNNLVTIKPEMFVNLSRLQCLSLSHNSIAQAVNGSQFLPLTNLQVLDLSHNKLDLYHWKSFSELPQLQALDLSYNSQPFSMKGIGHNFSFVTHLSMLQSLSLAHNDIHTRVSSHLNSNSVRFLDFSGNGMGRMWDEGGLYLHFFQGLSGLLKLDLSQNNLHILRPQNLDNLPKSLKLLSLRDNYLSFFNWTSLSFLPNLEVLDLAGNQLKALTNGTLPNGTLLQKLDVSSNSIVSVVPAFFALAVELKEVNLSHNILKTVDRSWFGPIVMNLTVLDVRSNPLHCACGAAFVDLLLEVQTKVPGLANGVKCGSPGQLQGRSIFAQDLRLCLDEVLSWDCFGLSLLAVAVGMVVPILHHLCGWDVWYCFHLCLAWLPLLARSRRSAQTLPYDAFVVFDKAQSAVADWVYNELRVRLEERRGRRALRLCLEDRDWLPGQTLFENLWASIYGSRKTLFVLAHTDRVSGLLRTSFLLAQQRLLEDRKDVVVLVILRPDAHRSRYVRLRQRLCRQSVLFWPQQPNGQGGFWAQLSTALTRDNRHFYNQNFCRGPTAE

[2] = target: T2, Toll-like receptor 7 (Homo sapiens) (UniProt Q9NYK1); assay: Activation of human TLR7 expressed in HEK293XL assessed as fold induction of NF-kappaB activity at 50 ug/ml after 18 hrs by reporter gene assay relative to control
T2 sequence (whole entry): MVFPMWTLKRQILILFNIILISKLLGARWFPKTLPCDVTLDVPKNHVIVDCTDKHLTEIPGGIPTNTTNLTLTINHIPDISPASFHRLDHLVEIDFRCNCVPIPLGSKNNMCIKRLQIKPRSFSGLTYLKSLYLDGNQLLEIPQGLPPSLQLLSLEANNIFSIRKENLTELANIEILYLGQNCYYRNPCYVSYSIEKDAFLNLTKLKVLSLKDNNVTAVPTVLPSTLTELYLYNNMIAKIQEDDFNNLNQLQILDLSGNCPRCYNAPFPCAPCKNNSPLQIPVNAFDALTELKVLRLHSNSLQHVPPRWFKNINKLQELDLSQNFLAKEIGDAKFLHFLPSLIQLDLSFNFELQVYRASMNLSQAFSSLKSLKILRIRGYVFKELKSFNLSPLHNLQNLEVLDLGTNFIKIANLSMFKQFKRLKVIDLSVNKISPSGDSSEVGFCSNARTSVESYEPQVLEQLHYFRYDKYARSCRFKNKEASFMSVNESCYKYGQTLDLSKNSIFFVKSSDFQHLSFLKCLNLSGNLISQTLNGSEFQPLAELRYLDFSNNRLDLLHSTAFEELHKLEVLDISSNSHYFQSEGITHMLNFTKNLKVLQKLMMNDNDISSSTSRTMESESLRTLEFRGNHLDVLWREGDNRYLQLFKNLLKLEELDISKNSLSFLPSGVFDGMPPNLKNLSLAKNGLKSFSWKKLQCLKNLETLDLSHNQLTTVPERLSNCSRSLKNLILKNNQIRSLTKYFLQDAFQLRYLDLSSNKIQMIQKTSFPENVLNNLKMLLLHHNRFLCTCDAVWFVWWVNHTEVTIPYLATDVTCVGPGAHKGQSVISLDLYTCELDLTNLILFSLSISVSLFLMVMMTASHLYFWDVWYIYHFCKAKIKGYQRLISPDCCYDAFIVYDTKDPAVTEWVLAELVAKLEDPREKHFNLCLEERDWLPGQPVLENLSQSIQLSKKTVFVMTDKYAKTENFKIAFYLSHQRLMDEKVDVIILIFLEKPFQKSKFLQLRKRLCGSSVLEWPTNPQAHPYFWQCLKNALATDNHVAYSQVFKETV
Procedure, shortened: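 HEK293 cells stably expressing human TLR7 or TLR8, transiently transfected with SEAP reporter plasmid; medium replaced, SIMRA compounds added, 18 h incubation. Supernatant SEAP measured by QuantiBlue; expressed as fold increase in NF-κB activity over PBS control. Tabulated data at 50 μg/mL, representative of three independent experiments.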

[3] = tested on: PBMC; assay: Immunomodulatory activity in human PBMC assessed as induction of TNFalpha at 100 ug/ml after 24 hrs; format: functional, cell-based
Procedure, shortened: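 Human PBMCs plated at 5 × 10^6 cells/mL; compounds dissolved in PBS added at various concentrations, 37 °C for 24 h. Supernatant cytokines/chemokines quantified with human Luminex multiplex kit.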

| Structure (SMILES) | Activity [1] | fold change (FC) [2] | Activity [3] [pg/mL] |
| --- | --- | --- | --- |
| Nc1ccn([C@@H]2O[C@H](COP(=O)(S)O[C@H]3[C@@H](O)[C@H](n4ccc5c(=O)[nH]c(N)nc54)O[C@@H]3CO[C@H]3[C@@H](O)[C@H](n4cnc5c(N)ncnc54)O[C@@H]3COP(=O)(S)O[C@H]3[C@@H](O)[C@H](n4ccc5c(=O)[nH]c(N)nc54)O[C@@H]3COP(=O)(S)O[C@H]3[C@@H](O)[C@H](n4ccc(=O)[nH]c4=O)O[C@@H]3COP(=O)(S)O[C@H]3[C@@H](O)[C@H](n4ccc(N)nc4=O)O[C@@H]3COP(=O)(S)O[C@H]3[C@@H](O)[C@H](n4ccc5c(=O)[nH]c(N)nc54)O[C@@H]3COP(=O)(S)O[C@H]3[C@@H](O)[C@H](n4ccc(=O)[nH]c4=O)O[C@@H]3COP(=O)(S)O[C@H]3[C@@H](O)[C@H](n4ccc(=O)[nH]c4=O)O[C@@H]3CO)[C@@H](OP(=O)(S)OC[C@H]3O[C@@H](n4ccc(=O)[nH]c4=O)[C@H](O)[C@@H]3OP(=O)(S)OC[C@H]3O[C@@H](n4ccc(=O)[nH]c4=O)[C@H](O)[C@@H]3OP(=O)(S)OCC(O)COP(=O)(S)O[C@H]3[C@@H](O)[C@H](n4ccc(=O)[nH]c4=O)O[C@@H]3COP(=O)(S)O[C@H]3[C@@H](O)[C@H](n4ccc(=O)[nH]c4=O)O[C@@H]3COP(=O)(S)O[C@H]3[C@@H](O)[C@H](n4ccc(N)nc4=O)O[C@@H]3COP(=O)(S)O[C@H]3[C@@H](O)[C@H](n4ccc5c(=O)[nH]c(N)nc54)O[C@@H]3CO[C@H]3[C@@H](O)[C@H](n4cnc5c(N)ncnc54)O[C@@H]3COP(=O)(S)O[C@H]3[C@@H](O)[C@H](n4ccc5c(=O)[nH]c(N)nc54)O[C@@H]3COP(=O)(S)O[C@H]3[C@@H](O)[C@H](n4ccc(=O)[nH]c4=O)O[C@@H]3COP(=O)(S)O[C@H]3[C@@H](O)[C@H](n4ccc(N)nc4=O)O[C@@H]3COP(=O)(S)O[C@H]3[C@@H](O)[C@H](n4ccc5c(=O)[nH]c(N)nc54)O[C@@H]3COP(=O)(S)O[C@H]3[C@@H](O)[C@H](n4ccc(=O)[nH]c4=O)O[C@@H]3COP(=O)(S)O[C@H]3[C@@H](O)[C@H](n4ccc(=O)[nH]c4=O)O[C@@H]3CO)[C@H]2O)c(=O)n1 (some centres undefined) | inactive | 26.7 | 415 |
| Nc1ccn([C@@H]2O[C@H](COP(=O)(S)O[C@H]3[C@@H](O)[C@H](n4cnc5c(N)ncnc54)O[C@@H]3COP(=O)(S)O[C@H]3[C@@H](O)[C@H](n4cnc5c(N)ncnc54)O[C@@H]3CO)[C@@H](OP(=O)(S)OC[C@H]3O[C@@H](n4ccc(=O)[nH]c4=O)[C@H](O)[C@@H]3OP(=O)(S)OC[C@H]3O[C@@H](n4ccc5c(=O)[nH]c(N)nc54)[C@H](O)[C@@H]3OP(=O)(S)OC[C@H]3O[C@@H](n4cnc5c(N)ncnc54)[C@H](O)[C@@H]3OP(=O)(S)OC[C@H]3O[C@@H](n4cnc5c(N)ncnc54)[C@H](O)[C@@H]3OP(=O)(S)OC[C@H]3O[C@@H](n4ccc5c(=O)[nH]c(N)nc54)[C@H](O)[C@@H]3OP(=O)(S)OC[C@H]3O[C@@H](n4ccc(N)nc4=O)[C@H](O)[C@@H]3OP(=O)(S)OC[C@H]3O[C@@H](n4ccc(=O)[nH]c4=O)[C@H](O)[C@@H]3OP(=O)(S)OC[C@H]3O[C@@H](n4ccc5c(=O)[nH]c(N)nc54)[C@H](O)[C@@H]3OP(=O)(S)OCC(O)COP(=O)(S)O[C@H]3[C@@H](O)[C@H](n4ccc5c(=O)[nH]c(N)nc54)O[C@@H]3COP(=O)(S)O[C@H]3[C@@H](O)[C@H](n4ccc(=O)[nH]c4=O)O[C@@H]3COP(=O)(S)O[C@H]3[C@@H](O)[C@H](n4ccc(N)nc4=O)O[C@@H]3COP(=O)(S)O[C@H]3[C@@H](O)[C@H](n4ccc5c(=O)[nH]c(N)nc54)O[C@@H]3COP(=O)(S)O[C@H]3[C@@H](O)[C@H](n4cnc5c(N)ncnc54)O[C@@H]3COP(=O)(S)O[C@H]3[C@@H](O)[C@H](n4cnc5c(N)ncnc54)O[C@@H]3COP(=O)(S)O[C@H]3[C@@H](O)[C@H](n4ccc5c(=O)[nH]c(N)nc54)O[C@@H]3COP(=O)(S)O[C@H]3[C@@H](O)[C@H](n4ccc(=O)[nH]c4=O)O[C@@H]3COP(=O)(S)O[C@H]3[C@@H](O)[C@H](n4ccc(N)nc4=O)O[C@@H]3COP(=O)(S)O[C@H]3[C@@H](O)[C@H](n4cnc5c(N)ncnc54)O[C@@H]3COP(=O)(S)O[C@H]3[C@@H](O)[C@H](n4cnc5c(N)ncnc54)O[C@@H]3CO)[C@H]2O)c(=O)n1 (some centres undefined) | inactive | 18.4 | 3.5 |
| Nc1ccn([C@@H]2O[C@H](COP(=O)(S)O[C@H]3[C@@H](O)[C@H](n4cnc5c(N)ncnc54)O[C@@H]3CO)[C@@H](OP(=O)(S)OC[C@H]3O[C@@H](n4ccc5c(=O)[nH]c(N)nc54)[C@H](O)[C@@H]3OP(=O)(S)OC[C@H]3O[C@@H](n4ccc(N)nc4=O)[C@H](O)[C@@H]3OP(=O)(S)OC[C@H]3O[C@@H](n4ccc(=O)[nH]c4=O)[C@H](O)[C@@H]3OP(=O)(S)OC[C@H]3O[C@@H](n4ccc5c(=O)[nH]c(N)nc54)[C@H](O)[C@@H]3OP(=O)(S)OC[C@H]3O[C@@H](n4cnc5c(N)ncnc54)[C@H](O)[C@@H]3OP(=O)(S)OC[C@H]3O[C@@H](n4ccc5c(=O)[nH]c(N)nc54)[C@H](O)[C@@H]3OP(=O)(S)OC[C@H]3O[C@@H](n4ccc(N)nc4=O)[C@H](O)[C@@H]3OP(=O)(S)OC[C@H]3O[C@@H](n4ccc(=O)[nH]c4=O)[C@H](O)[C@@H]3OP(=O)(S)OC[C@H]3O[C@@H](n4ccc(=O)[nH]c4=O)[C@H](O)[C@@H]3OP(=O)(S)OCC(O)COP(=O)(S)O[C@H]3[C@@H](O)[C@H](n4ccc(=O)[nH]c4=O)O[C@@H]3COP(=O)(S)O[C@H]3[C@@H](O)[C@H](n4ccc(=O)[nH]c4=O)O[C@@H]3COP(=O)(S)O[C@H]3[C@@H](O)[C@H](n4ccc(N)nc4=O)O[C@@H]3COP(=O)(S)O[C@H]3[C@@H](O)[C@H](n4ccc5c(=O)[nH]c(N)nc54)O[C@@H]3COP(=O)(S)O[C@H]3[C@@H](O)[C@H](n4cnc5c(N)nc(N)nc54)O[C@@H]3COP(=O)(S)O[C@H]3[C@@H](O)[C@H](n4ccc5c(=O)[nH]c(N)nc54)O[C@@H]3COP(=O)(S)O[C@H]3[C@@H](O)[C@H](n4ccc(=O)[nH]c4=O)O[C@@H]3COP(=O)(S)O[C@H]3[C@@H](O)[C@H](n4ccc(N)nc4=O)O[C@@H]3COP(=O)(S)O[C@H]3[C@@H](O)[C@H](n4ccc5c(=O)[nH]c(N)nc54)O[C@@H]3COP(=O)(S)O[C@H]3[C@@H](O)[C@H](n4ccc(N)nc4=O)O[C@@H]3COP(=O)(S)O[C@H]3[C@@H](O)[C@H](n4cnc5c(N)ncnc54)O[C@@H]3CO)[C@H]2O)c(=O)n1 (some centres undefined) | inactive | 26.6 | 1410 |
